Assay results published in ChEMBL document CHEMBL3822422, “Discovery of the First α-Amino-3-hydroxy-5-methyl-4-isoxazolepropionic Acid (AMPA) Receptor Antagonist Dependent upon Transmembrane AMPA Receptor Regulatory Protein (TARP) γ-8” (J Med Chem, 2016).

Assays:
[1] = Volume of distribution at steady state in rat at 1 mg/kg, iv; format: ADME, organism-based; conditions: in vivo, read-out: Vdss
Method in brief: (§1)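 Rats dosed 1 mg/kg iv or 3 mg/kg po; plasma concentration–time profiles give AUC, CL, Vdss, Cmax, Tmax and absolute oral bioavailability; mean and SEM, n = 3.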

[2] = Toxicity in po dosed Sprague-Dawley rat assessed as motor impairment by inverted screen test; format: organism-based; conditions: in vivo
Method in brief: (§2)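 Rats given compound orally (10 or 100 mg/kg), scored on inverted screen for motor impairment; plasma exposure measured; ≥4 rats/group, mean ± SEM; TD50 used with PTZ ED50 for protective index.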

[3] = system: Brain; assay: Drug uptake in Sprague-Dawley rat brain at 3 mg/kg, po; format: ADME, organism-based; conditions: in vivo
Method in brief: (§3)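 Rats dosed orally 1–30 mg/kg 30 min before iv bolus of non-radiolabelled tracer; brain taken 40 min after tracer; tracer in hippocampus (total binding) and cerebellum (null region) quantified by LC-MS/MS; occupancy by ratio method; brain exposure measured; n = 4 per group, mean ± SEM.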

[4] = system: Rattus norvegicus; assay: Anticonvulsant activity in po dosed Sprague-Dawley rat assessed as inhibition of pentylenetetrazole-induced clonic convulsions at 10 mg/kg administered 30 mins prior to PTZ dosing measured over 30 mins; format: functional
[5] = system: Plasma; assay: Plasma concentration in Sprague-Dawley rat at 30 mg/kg, po; format: ADME, organism-based; conditions: in vivo
[6] = molecular target: T1, Glutamate receptor 1 (Homo sapiens, UniProt P42261); assay: Antagonist activity at human iGluA1 receptor flip isoform expressed in CHO-S cells assessed as inhibition of glutamate-induced increase in intracellular calcium levels after 2 mins followed by cyclothiazide/glutamate addition by fluo-4 NW dye based fluorescence imaging plate reader method; format: cell-based
[7] = AUC in rat at 3 mg/kg, po; format: ADME, organism-based; conditions: in vivo; method in brief: as §1
[8] = Cmax in rat at 3 mg/kg, po; format: ADME, organism-based; set-up: dose 3 mg/kg, route oral; conditions: in vivo; method in brief: as §1
[9] = system: Rattus norvegicus; assay: Receptor occupancy at TARP gamma-8 containing AMPA receptor in Sprague-Dawley rat at 3 mg/kg, po administered 30 mins prior to addition of 6-[2-Ethoxyethyl-[4-(2-pyridyl)thiazol-2-yl]amino]-3H-1,3-benzothiazol-2-one measured after 40 mins by […]; format: functional
[10] = organism: Rattus norvegicus; assay: Potency index, ratio of perampanel ED50 to compound ED50 for inhibition of pentylenetetrazole-induced clonic convulsions in Sprague-Dawley rat; format: functional
[11] = AUC in rat at 1 mg/kg, iv; format: ADME, organism-based; conditions: in vivo; method in brief: as §1
[12] = system: Rattus norvegicus; assay: Anticonvulsant activity in po dosed Sprague-Dawley rat assessed as inhibition of pentylenetetrazole-induced clonic convulsions administered 30 mins prior to PTZ dosing measured over 30 mins; format: functional
[13] = system: Rattus norvegicus; assay: Toxicity in Sprague-Dawley rat assessed as motor impairment up to 100 mg/kg, po by inverted screen test; format: organism-based; conditions: in vivo; method in brief: as §2
[14] = system: Plasma; assay: Plasma concentration in Sprague-Dawley rat at 100 mg/kg, po; format: ADME, organism-based; conditions: in vivo; method in brief: as §2
[15] = system: Brain; assay: Drug uptake in Sprague-Dawley rat brain at 10 mg/kg, po; format: ADME, organism-based; conditions: in vivo; method in brief: as §3
[16] = system: Rattus norvegicus; assay: Protective index, ratio of TD50 for motor impairment to ED50 for inhibition of pentylenetetrazole-induced clonic convulsions in po dosed Sprague-Dawley rat
Method in brief: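 PI = inverted screen TD50 divided by PTZ ED50. For the ED50, rats were dosed orally 30 min before PTZ (35 mg/kg, sc), with n = 10 per group. Read-out was % block of clonic convulsions; ED50 given with 95% confidence limits.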

[17] = Oral bioavailability in rat at 3 mg/kg; format: ADME, organism-based; conditions: in vivo; method in brief: as §1
[18] = system: Plasma; assay: Plasma concentration in Sprague-Dawley rat at 3 mg/kg, po; format: ADME, organism-based; conditions: in vivo
[19] = molecular target: T2, Cytochrome P450 1A2 (Homo sapiens, UniProt P05177); assay: Inhibition of human CYP1A2; format: ADME
T2 sequence (P05177 whole entry): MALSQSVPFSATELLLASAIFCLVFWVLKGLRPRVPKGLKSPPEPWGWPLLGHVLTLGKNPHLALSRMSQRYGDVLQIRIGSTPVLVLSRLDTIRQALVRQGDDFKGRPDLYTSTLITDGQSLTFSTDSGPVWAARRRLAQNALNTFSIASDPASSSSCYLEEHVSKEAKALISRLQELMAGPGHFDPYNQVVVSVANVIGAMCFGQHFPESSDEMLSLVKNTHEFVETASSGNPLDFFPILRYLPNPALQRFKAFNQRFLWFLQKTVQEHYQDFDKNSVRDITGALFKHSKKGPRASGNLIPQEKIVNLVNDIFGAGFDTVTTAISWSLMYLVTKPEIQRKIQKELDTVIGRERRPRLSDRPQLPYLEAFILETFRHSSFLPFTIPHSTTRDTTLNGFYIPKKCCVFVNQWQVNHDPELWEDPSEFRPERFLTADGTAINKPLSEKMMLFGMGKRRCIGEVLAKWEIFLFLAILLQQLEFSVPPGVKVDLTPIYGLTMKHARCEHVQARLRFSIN

[20] = Clearance in rat; format: ADME, organism-based; conditions: in vivo
[21] = system: Rattus norvegicus; assay: Anticonvulsant activity in po dosed Sprague-Dawley rat assessed as inhibition of pentylenetetrazole-induced clonic convulsions at 3 mg/kg administered 30 mins prior to PTZ dosing measured over 30 mins; format: functional
[22] = system: Plasma; assay: Plasma concentration in Sprague-Dawley rat at 1 mg/kg, po; format: ADME, organism-based; conditions: in vivo
[23] = system: Rattus norvegicus; assay: Anticonvulsant activity in po dosed Sprague-Dawley rat assessed as inhibition of pentylenetetrazole-induced clonic convulsions at 1 mg/kg administered 30 mins prior to PTZ dosing measured over 30 mins; format: functional
[24] = system: Brain; assay: Drug uptake in Sprague-Dawley rat brain at 30 mg/kg, po; format: ADME, organism-based; conditions: in vivo; method in brief: as §3
[25] = system: Rattus norvegicus; assay: Receptor occupancy at TARP gamma-8 containing AMPA receptor in Sprague-Dawley rat at 1 mg/kg, po administered 30 mins prior to addition of 6-[2-Ethoxyethyl-[4-(2-pyridyl)thiazol-2-yl]amino]-3H-1,3-benzothiazol-2-one measured after 40 mins by […]; format: functional
[26] = molecular target: T1, Glutamate receptor 1; assay: Antagonist activity at human iGluA1 receptor flop isoform expressed in CHO-S cells coexpressing TARP gamma-2 assessed as inhibition of glutamate-induced increase in intracellular calcium levels after 2 mins followed by cyclothiazide/glutamate addition by fluo-4 AM dye based fluorescence imaging plate reader method; format: cell-based
[27] = Clearance in rat at 1 mg/kg, iv; format: ADME, organism-based; conditions: in vivo; method in brief: as §1
[28] = Tmax in rat at 3 mg/kg, po; format: ADME, organism-based; conditions: in vivo; method in brief: as §1
[29] = system: Brain; assay: Drug uptake in Sprague-Dawley rat brain at 1 mg/kg, po; format: ADME, organism-based; conditions: in vivo; method in brief: as §3
[30] = system: Rattus norvegicus; assay: Receptor occupancy at TARP gamma-8 containing AMPA receptor in Sprague-Dawley rat at 30 mg/kg, po administered 30 mins prior to addition of 6-[2-Ethoxyethyl-[4-(2-pyridyl)thiazol-2-yl]amino]-3H-1,3-benzothiazol-2-one measured after 40 mins by […]; format: functional
[31] = molecular target: T1, Glutamate receptor 1; assay: Antagonist activity at human iGluA1 receptor flop isoform expressed in CHO-S cells coexpressing TARP gamma-8 and human EAAT3 assessed as inhibition of glutamate-induced increase in intracellular calcium levels after 2 mins followed by cyclothiazide/glutamate addition by fluo-4 AM dye based fluorescence imaging plate reader method; format: cell-based
Method in brief: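 Transiently transfected CHO-S cells (human GluA1Q flop with TARP γ-8 and human EAAT3, DNA ratio 2:3), frozen, thawed, plated overnight at 37 °C; Fluo-4 AM loading 2 h at 22 °C. Compound added, then 2 min later glutamate (5 μM final); cyclothiazide (20 μM) plus glutamate (45 μM) 2 min after. FLIPR Ca2+ read; inhibition relative to 167 μM nonselective antagonist and buffer baseline; four-parameter logistic IC50; mean ± SEM, n ≥ 2.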

[32] = system: Rattus norvegicus; assay: Receptor occupancy at TARP gamma-8 containing AMPA receptor in Sprague-Dawley rat at 10 mg/kg, po administered 30 mins prior to addition of 6-[2-Ethoxyethyl-[4-(2-pyridyl)thiazol-2-yl]amino]-3H-1,3-benzothiazol-2-one measured after 40 mins by […]; format: functional
[33] = system: Plasma; assay: Plasma concentration in Sprague-Dawley rat at 10 mg/kg, po; format: ADME, organism-based; conditions: in vivo

T1 sequence (P42261 whole entry, canonical isoform): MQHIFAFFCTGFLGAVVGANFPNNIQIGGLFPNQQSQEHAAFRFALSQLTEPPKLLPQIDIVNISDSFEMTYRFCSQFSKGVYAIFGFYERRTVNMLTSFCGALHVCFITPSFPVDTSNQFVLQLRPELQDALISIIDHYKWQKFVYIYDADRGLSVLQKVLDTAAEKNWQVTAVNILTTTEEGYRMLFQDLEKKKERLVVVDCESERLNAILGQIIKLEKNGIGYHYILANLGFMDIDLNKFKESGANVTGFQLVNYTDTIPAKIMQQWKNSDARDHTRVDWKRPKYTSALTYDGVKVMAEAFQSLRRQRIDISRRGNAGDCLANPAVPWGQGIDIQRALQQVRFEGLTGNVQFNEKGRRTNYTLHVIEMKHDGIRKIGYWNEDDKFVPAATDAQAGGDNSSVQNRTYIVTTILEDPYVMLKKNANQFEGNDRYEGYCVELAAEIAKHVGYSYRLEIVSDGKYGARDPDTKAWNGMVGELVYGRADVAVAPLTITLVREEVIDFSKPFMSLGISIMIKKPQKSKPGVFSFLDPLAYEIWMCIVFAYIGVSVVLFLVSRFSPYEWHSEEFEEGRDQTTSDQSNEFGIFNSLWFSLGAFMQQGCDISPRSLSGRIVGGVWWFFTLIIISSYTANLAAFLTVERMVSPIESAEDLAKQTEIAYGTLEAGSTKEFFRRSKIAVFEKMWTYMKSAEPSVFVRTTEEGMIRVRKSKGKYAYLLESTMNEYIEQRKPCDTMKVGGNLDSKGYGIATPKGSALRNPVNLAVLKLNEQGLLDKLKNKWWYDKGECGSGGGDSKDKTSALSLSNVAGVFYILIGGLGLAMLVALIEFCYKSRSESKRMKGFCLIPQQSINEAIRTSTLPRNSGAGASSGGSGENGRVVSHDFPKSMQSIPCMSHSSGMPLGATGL

C[C@@H](c1ccc2[nH]c(=O)sc2c1)c1ccn(-c2ccc(OCCO)cn2)n1
Vd [1]: 1.28 L/kg
TD50 [2]: 3.8 mg/kg
Drug uptake [3]: 477 ng/g
inhibition in vivo at 10 mg/kg [4]: 100%
Cp [5]: 1780 ng/mL
IC50 [6]: 83.3 µM
AUC [7]: 4220 ng·h/mL
Cmax [8]: 628 ng/mL
Occ [9]: 69%
Ratio ED50 [10]: 10
AUC [11]: 1470 ng·h/mL
ED50 [12]: 1.7 mg/kg
inhibition [12]: Dose-dependent effect
Activity [13]: Non-toxic
Cp [14]: 8342 ng/mL
Drug uptake [15]: 1526 ng/g
Ratio TD50/ED50 [16]: >58
bioavailability [17]: 97%
Cp [18]: 1269 ng/mL
IC50 [19]: > 10 µM
clearance [20]: 11.4 mL/min/kg
inhibition in vivo at 3 mg/kg [21]: 80%
Cp [22]: 377 ng/mL
inhibition in vivo at 1 mg/kg [23]: 40%
Drug uptake [24]: 2400 ng/g
Occ [25]: 45%
IC50 [26]: 68.5 µM
clearance [27]: 11.4 mL/min/kg
Tmax [28]: 1.3 h
Drug uptake [29]: 133 ng/g
Occ [30]: 96%
IC50 [31]: 0.0653 µM
Occ [32]: 68%
Cp [33]: 3360 ng/mL
